From ChEMBL document CHEMBL1126899, “Nonpeptide angiotensin II antagonists derived from 1H-pyrazole-5-carboxylates and 4-aryl-1H-imidazole-5-carboxylates” (J Med Chem, 1993)

What was measured:
[1] = target: T1, Type-1 angiotensin II receptor (Oryctolagus cuniculus, UniProt P34976); assay: Evaluation of Angiotensin II antagonistic activity by displacement of [125I]-Sar Ile-AII at the rabbit aorta Angiotensin II receptor, type 1; type: tissue-based
T1 sequence (P34976 whole entry): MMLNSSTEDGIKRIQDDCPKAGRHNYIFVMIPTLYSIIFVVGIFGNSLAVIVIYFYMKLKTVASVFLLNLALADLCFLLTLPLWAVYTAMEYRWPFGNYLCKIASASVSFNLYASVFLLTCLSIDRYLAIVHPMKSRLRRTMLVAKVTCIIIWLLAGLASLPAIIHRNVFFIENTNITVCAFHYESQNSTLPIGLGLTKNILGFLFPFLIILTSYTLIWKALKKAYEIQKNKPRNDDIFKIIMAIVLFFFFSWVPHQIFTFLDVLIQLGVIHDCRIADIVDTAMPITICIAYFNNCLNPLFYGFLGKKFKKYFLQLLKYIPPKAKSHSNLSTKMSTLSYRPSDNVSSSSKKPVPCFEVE
Procedure, shortened: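 Rabbit aorta membranes, run without BSA. Competition against [¹²⁵I]Sar¹Ile⁸-AII, in duplicate tubes. Some values are means of two or more separate assays. Standard error is estimated at <30% of the mean.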

[2] = tested on: Rattus norvegicus; assay: Time to produce onset of action for inhibition of Angiotensin II pressor response in conscious, normotensive rats at 1 mg/kg iv; type: functional
Procedure, shortened: (§1)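 Conscious male Sprague-Dawley rats (300–400 g), instrumented for iv dosing and arterial pressure. A single iv or po bolus of compound (PEG 400 for some oral doses), then repeated AII challenges at 0.1 μg/kg iv. […] Averaged from at least two rats unless noted.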

[3] = tested on: Rattus norvegicus; assay: Peak percent inhibition of Angiotensin II pressor response in conscious, normotensive rats at 1 mg/kg iv; type: functional
Procedure, shortened: (§2)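 Male Sprague-Dawley rats (300–400 g), conscious, catheterized for iv dosing and for arterial pressure and heart rate. Compound given iv or po; PEG 400 vehicle in some oral cases. AII 0.1 μg/kg iv boluses at set intervals afterward. % inhibition of the MAP rise was calculated at each time point, and the peak was taken. Averaged from at least two rats unless noted.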

[4] = tested on: Rattus norvegicus; assay: Time to produce onset of action for inhibition of Angiotensin II pressor response in conscious, normotensive rats at 0.1 mg/kg iv; type: functional; procedure, shortened: as §1
[5] = tested on: Rattus norvegicus; assay: Time to produce onset of action for inhibition of Angiotensin II pressor response in conscious, normotensive rats at 0.3 mg/kg po; type: functional; procedure, shortened: as §1
[6] = tested on: Rattus norvegicus; assay: Time to produce onset of action for inhibition of Angiotensin II pressor response in conscious, normotensive rats at 1 mg/kg po; type: functional; procedure, shortened: as §1
[7] = tested on: Rattus norvegicus; assay: Peak percent inhibition of Angiotensin II pressor response in conscious, normotensive rats at 0.1 mg/kg iv; type: functional; procedure, shortened: as §2
[8] = tested on: Rattus norvegicus; assay: Peak percent inhibition of Angiotensin II pressor response in conscious, normotensive rats at 1 mg/kg po; type: functional; procedure, shortened: as §2
[9] = tested on: Rattus norvegicus; assay: Peak percent inhibition of Angiotensin II pressor response in conscious, normotensive rats at 0.3 mg/kg po; type: functional; procedure, shortened: as §2
[10] = tested on: Rattus norvegicus; assay: Time to produce onset of action for inhibition of Angiotensin II pressor response in conscious, normotensive rats at 0.3 mg/kg iv; type: functional; procedure, shortened: as §1
[11] = tested on: Rattus norvegicus; assay: Peak percent inhibition of Angiotensin II pressor response in conscious, normotensive rats at 0.3 mg/kg iv; type: functional; procedure, shortened: as §2
[12] = tested on: Rattus norvegicus; assay: Time to produce onset of action for inhibition of pressor response in conscious, normotensive rats at 1 mg/kg iv (no. of animals treated); type: functional; procedure, shortened: as §1
[13] = tested on: Rattus norvegicus; assay: Peak percent inhibition of Angiotensin II pressor response in conscious, normotensive rats at 1 mg/kg iv (no. of animals treated); type: functional; procedure, shortened: as §2
[14] = tested on: Rattus norvegicus; assay: Peak percent inhibition of Angiotensin II pressor response in conscious, normotensive rats at 0.3 mg/kg po(no. of animals treated); type: functional; procedure, shortened: as §2
[15] = tested on: Rattus norvegicus; assay: Time to produce onset of action for inhibition of pressor response in conscious, normotensive rats at 0.1 mg/kg iv (no. of animals treated); type: functional; procedure, shortened: as §1
[16] = tested on: Rattus norvegicus; assay: Time to produce onset of action for inhibition of pressor response in conscious, normotensive rats at 0.3 mg/kg po (no. of animals treated); type: functional; procedure, shortened: as §1
[17] = tested on: Rattus norvegicus; assay: Peak percent inhibition of Angiotensin II pressor response in conscious, normotensive rats at 0.1 mg/kg iv (no. of animals treated); type: functional; procedure, shortened: as §2

IC50 [1] [nM]	Structure (SMILES)	other results
37	CCCCc1nn(-c2c(Cl)cc(Cl)cc2Cl)c(C(=O)OCC)c1Cc1ccc(-c2ccccc2-c2nn[nH]n2)cc1	–
0.24	CCCCc1nn(CCc2ccccc2)c(C(=O)O)c1Cc1ccc(-c2ccccc2-c2nn[nH]n2)cc1	Duration [2]: >24 h; inhibition in vivo at 1 mg/kg [3]: 95%
0.69	CCCc1nn(-c2c(Cl)cccc2Cl)c(C(=O)O)c1Cc1ccc(-c2ccccc2-c2nn[nH]n2)cc1	Duration [4]: 5.4 h; Duration [5]: >3 h; Duration [2]: >6 h; Duration [6]: >23 h; inhibition in vivo at 0.1 mg/kg [7]: 60%; inhibition in vivo at 1 mg/kg [3]: 100%; inhibition in vivo at 1 mg/kg [8]: 87%; inhibition in vivo at 0.3 mg/kg [9]: 56%
0.35	CCCCc1nn(-c2ccccc2Cl)c(C(=O)O)c1Cc1ccc(-c2ccccc2-c2nn[nH]n2)cc1	Duration [2]: >6 h; Duration [6]: >3 h; Duration [10]: ~3.8 h; inhibition in vivo at 0.3 mg/kg [11]: 73%; inhibition in vivo at 1 mg/kg [3]: 93%; inhibition in vivo at 1 mg/kg [8]: 64%
0.24	CCCCc1nn(-c2ccccc2C(F)(F)F)c(C(=O)O)c1Cc1ccc(-c2ccccc2-c2nn[nH]n2)cc1	Duration [4]: 3.5 h; Duration [2]: 5.3 h; inhibition in vivo at 0.1 mg/kg [7]: 57%; inhibition in vivo at 1 mg/kg [3]: 100%
22	CCCc1nn(Cc2ccccc2)c(C(=O)OCC)c1Cc1ccc(-c2ccccc2-c2nn[nH]n2)cc1	–
3.2	CCCCc1nn(-c2cc(Cl)ccc2Cl)c(C(=O)O)c1Cc1ccc(-c2ccccc2-c2nnn[nH]2)cc1	–
0.18	CCCCc1nn(-c2c(Cl)cccc2Cl)c(C(=O)O)c1Cc1ccc(-c2ccccc2-c2nn[nH]n2)cc1	Duration [4]: >4.5 h; Duration [6]: >4.5 h; inhibition in vivo at 0.1 mg/kg [7]: 80%; inhibition in vivo at 1 mg/kg [8]: 79%
2.7	CCCCc1nn(CC)c(C(=O)O)c1Cc1ccc(-c2ccccc2-c2nn[nH]n2)cc1	–
1.7	CCCCc1nn(-c2ccccn2)c(C(=O)O)c1Cc1ccc(-c2ccccc2-c2nn[nH]n2)cc1	–
2.3	CCCCc1nn(-c2cccc(Cl)c2)c(C(=O)O)c1Cc1ccc(-c2ccccc2-c2nn[nH]n2)cc1	–
76	CCOC(=O)c1c(Cc2ccc(-c3ccccc3-c3nnn[nH]3)cc2)c(CC2CC2)nn1-c1c(Cl)cccc1Cl	–
55	CCCCc1nn(-c2cccc(Cl)c2)c(C(=O)OCC)c1Cc1ccc(-c2ccccc2-c2nn[nH]n2)cc1	–
8	CCCCc1nn(-c2c(Cl)cccc2Cl)c(C(=O)OCC)c1Cc1ccc(-c2ccccc2-c2nnn[nH]2)cc1	–
0.5	CCCCc1nn(-c2c(Cl)cc(Cl)cc2Cl)c(C(=O)O)c1Cc1ccc(-c2ccccc2-c2nnn[nH]2)cc1	–
1.3	CCCCc1nn(-c2ccc(Cl)cc2)c(C(=O)O)c1Cc1ccc(-c2ccccc2-c2nn[nH]n2)cc1	–
3.7	O=C(O)c1c(Cc2ccc(-c3ccccc3-c3nn[nH]n3)cc2)c(CC2CC2)nn1-c1c(Cl)cccc1Cl	–
0.46	CCCCc1nn(-c2ccccc2C)c(C(=O)O)c1Cc1ccc(-c2ccccc2-c2nn[nH]n2)cc1	–
0.8	CCCCc1nn(-c2ccc(OC)cc2)c(C(=O)O)c1Cc1ccc(-c2ccccc2-c2nn[nH]n2)cc1	–
0.6	CCCCc1nn(-c2ccc(Cl)cc2Cl)c(C(=O)O)c1Cc1ccc(-c2ccccc2-c2nn[nH]n2)cc1	–
0.67	CCCc1nn(-c2ccccc2C(F)(F)F)c(C(=O)O)c1Cc1ccc(-c2ccccc2-c2nn[nH]n2)cc1	Duration [5]: >3.5 h; Duration [2]: >6 h; Duration [6]: >3.5 h; Duration [10]: ~4 h; inhibition in vivo at 0.3 mg/kg [11]: 77%; inhibition in vivo at 1 mg/kg [3]: 100%; inhibition in vivo at 1 mg/kg [8]: 71%; inhibition in vivo at 0.3 mg/kg [9]: 57%
13	CCCCc1nn(-c2ccccc2Cl)c(C(=O)OCC)c1Cc1ccc(-c2ccccc2-c2nn[nH]n2)cc1	Duration [6]: >2.5 h; inhibition in vivo at 1 mg/kg [3]: 43%; inhibition in vivo at 1 mg/kg [8]: 50%
0.2	CCCCc1nn(Cc2ccccc2)c(C(=O)O)c1Cc1ccc(-c2ccccc2-c2nn[nH]n2)cc1	Duration [4]: >5 h; Duration [5]: >3 h; Duration [6]: >24 h; inhibition in vivo at 0.1 mg/kg [7]: 68%; inhibition in vivo at 0.3 mg/kg [14]: 75%; inhibition in vivo at 1 mg/kg [8]: 100%
0.77	CCCCc1nn(-c2cccc(Cl)c2Cl)c(C(=O)O)c1Cc1ccc(-c2ccccc2-c2nnn[nH]2)cc1	–
105	CCCCc1nn(-c2cc(Cl)ccc2Cl)c(C(=O)OCC)c1Cc1ccc(-c2ccccc2-c2nn[nH]n2)cc1	–
20	CCCc1nn(-c2c(Cl)cccc2Cl)c(C(=O)OCC)c1Cc1ccc(-c2ccccc2-c2nn[nH]n2)cc1	–
0.55	CCCCc1nc(-c2ccccc2Cl)c(C(=O)O)n1Cc1ccc(-c2ccccc2-c2nn[nH]n2)cc1	Duration [15]: >6 h; Duration [16]: 0.4 h; inhibition in vivo at 0.1 mg/kg [17]: 88%; inhibition in vivo at 0.3 mg/kg [14]: 50%

Further lines, the compound ahead of its results:

Structure (SMILES)	IC50 [1] [nM]	other results
CCCCc1nn(-c2ccc(Cl)cc2)c(C(=O)OCC)c1Cc1ccc(-c2ccccc2-c2nn[nH]n2)cc1	100	–
CCCCc1nn(-c2ccccc2C(F)(F)F)c(C(=O)OCC)c1Cc1ccc(-c2ccccc2-c2nnn[nH]2)cc1	21	–
CCCCc1nn(-c2ccccc2-c2ccccc2)c(C(=O)OCC)c1Cc1ccc(-c2ccccc2-c2nn[nH]n2)cc1	23	–
CCCc1nn(CC(F)(F)F)c(C(=O)OCC)c1Cc1ccc(-c2ccccc2-c2nnn[nH]2)cc1	76	–
CCCCc1nn(-c2ccc(Cl)cc2Cl)c(C(=O)OCC)c1Cc1ccc(-c2ccccc2-c2nnn[nH]2)cc1	6.7	–
CCCCc1nn(-c2ccccc2-c2ccccc2)c(C(=O)O)c1Cc1ccc(-c2ccccc2-c2nnn[nH]2)cc1	0.64	–
CCCc1nn(-c2ccccc2C(F)(F)F)c(C(=O)OCC)c1Cc1ccc(-c2ccccc2-c2nnn[nH]2)cc1	56	–
CCCCc1nn(-c2ccccc2)c(C(=O)OCC)c1Cc1ccc(-c2ccccc2-c2nnn[nH]2)cc1	81	–
CCCCc1nn(Cc2ccccc2)c(C(=O)OCC)c1Cc1ccc(-c2ccccc2-c2nnn[nH]2)cc1	> 100	–
CCCCc1nn(CC(F)(F)F)c(C(=O)OCC)c1Cc1ccc(-c2ccccc2-c2nn[nH]n2)cc1	30	–
CCCCc1n[nH]c(C(=O)O)c1Cc1ccc(-c2ccccc2-c2nn[nH]n2)cc1	2	Duration [12]: >6 h; inhibition in vivo at 1 mg/kg [13]: 94%
CCCCc1nn(-c2cccc(Cl)c2Cl)c(C(=O)OCC)c1Cc1ccc(-c2ccccc2-c2nnn[nH]2)cc1	90	–
CCCCc1nn(-c2ccccc2[N+](=O)[O-])c(C(=O)OCC)c1Cc1ccc(-c2ccccc2-c2nnn[nH]2)cc1	9.5	–
CCCCc1nn(CC(F)(F)F)c(C(=O)O)c1Cc1ccc(-c2ccccc2-c2nn[nH]n2)cc1	0.52	–
CCCc1[nH]nc(C(=O)OCC)c1Cc1ccc(-c2ccccc2-c2nnn[nH]2)cc1	160	–
CCCCc1nn(-c2ccc(OC)cc2[N+](=O)[O-])c(C(=O)O)c1Cc1ccc(-c2ccccc2-c2nnn[nH]2)cc1	2.5	–
CCCCc1nn(-c2ccc(OC)cc2)c(C(=O)OCC)c1Cc1ccc(-c2ccccc2-c2nnn[nH]2)cc1	20	–
CCCCc1nn(-c2ccccc2C)c(C(=O)OCC)c1Cc1ccc(-c2ccccc2-c2nn[nH]n2)cc1	13	–
CCCCc1nn(-c2ccccc2[N+](=O)[O-])c(C(=O)O)c1Cc1ccc(-c2ccccc2-c2nnn[nH]2)cc1	1.7	–
CCCCc1nc(-c2ccccc2)c(C(=O)OCC)n1Cc1ccc(-c2ccccc2-c2nn[nH]n2)cc1	41	–
CCCCc1n[nH]c(C(=O)OCC)c1Cc1ccc(-c2ccccc2-c2nn[nH]n2)cc1	130	Duration [2]: >5 h; inhibition in vivo at 1 mg/kg [3]: 80%
CCCCc1nn(-c2ccccn2)c(C(=O)OCC)c1Cc1ccc(-c2ccccc2-c2nnn[nH]2)cc1	18	–
CCCc1nc(C(F)(F)C(F)(F)F)c(C(=O)O)n1Cc1ccc(-c2ccccc2-c2nnn[nH]2)cc1	1.1	–
